The values that follow come from the RNAGym collection of RNA variant scans (doi:10.1126/science.aae0568).

B1: tRNA (parent)
chain: GUUCCGUUGGCGUAAUGGUAACGCGUCUCCCUCCUAAGGAGAAGACUGCGGGUUCGAGUCCCGUACGGAACG

Fewer inactive variants are shown than the library holds.

Variants of B1 are the subject of this data set. Briefly: yeast fitness relative to wild type (ratio to wild type); higher = fitter; tRNA-Arg(CCU), competitive growth, 37 C, YPD. In outline:
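For this measurement, the tRNA-Arg(CCU) gene was varied by chemical synthesis at a 3% per-site mutation rate across 69 sites, and each variant was placed at the native genomic locus in Saccharomyces cerevisiae. The pooled strains went through a 24-hour competition in YPD at 37°C in six parallel replicates, with amplicons from start and end populations read by 100-nucleotide paired-end sequencing. Darwinian fitness relative to wild type followed from the change in each genotype's frequency. Genotypes needed ≥ 100 starting reads, and estimates < 0.5 were set to 0.5.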
As for C31U C49U C61G, the yeast fitness turned out to be 0.638.

On to C31G G48C G58A, for which the yeast fitness was 0.821.

In the case of C31G A43U C46G, the yeast fitness amounted to 0.586.

With C31G C33A, the yeast fitness turned out to be 0.678.

As for C31G A37G C62U G63C, the yeast fitness came out at 0.54.

As for C31G U64C, the yeast fitness was 0.777.

As for C31G U64G, the yeast fitness is 0.714.

Consider C31G C46G C61G, for which the yeast fitness was ≤ 0.5.

Consider C31U C49U C66A G67A, for which the yeast fitness was ≤ 0.5.

As for C31G A37U A42U, the yeast fitness was found to be 0.56.

In the case of C31G C34U A40C C66A, the yeast fitness was ≤ 0.5.

For the variant C31U A36U A45C C46G G48C, the yeast fitness is 0.53.

In the case of C31G G38A U54A, the yeast fitness is ≤ 0.5.

In the case of C31G G44A, the yeast fitness was 1.07.

Consider C31U A45C U47C A70U, for which the yeast fitness was ≤ 0.5.

On to C31U A45U C46G, for which the yeast fitness came out at 0.94.

As to C31G A40G A45C U53A A70U, the yeast fitness was ≤ 0.5.

In the case of C31U A42C G67A, the yeast fitness was 0.628.

For the variant C31G G44C C46U, the yeast fitness stood at 1.

Regarding C31G U64A A69C, the yeast fitness is ≤ 0.5.

For C31G A40U A45U C62A, the yeast fitness came to 0.591.

For C31G G56A U59C A65C A70G, the yeast fitness is ≤ 0.5.

In the case of C31G A42U, the yeast fitness came out at 0.983.

As to C31U A36G, the yeast fitness stood at 0.857.

As to C31U A36U, the yeast fitness stood at 0.591.

On to C31U G48C A69C, for which the yeast fitness is 0.67.

With C31G A40G C46A C55G, the yeast fitness worked out at 0.578.

In the case of C31G A36G A69C, the yeast fitness was 0.622.

For the variant C31U C46G C55U, the yeast fitness is 0.542.

With C31G A36C C62G, the yeast fitness is ≤ 0.5.

As to C31G A42G U47G, the yeast fitness was determined as 0.573.

Consider C31U G38A A40C G68C A70U, for which the yeast fitness is ≤ 0.5.

For the variant C31U A65U G68U, the yeast fitness was 0.699.

As for C31G C33A C49U U54G A65U, the yeast fitness came to 0.597.

For C31U C61U C66A, the yeast fitness was ≤ 0.5.

On to C31G U32C G39C, for which the yeast fitness is 0.507.

With C31A G63C G68U, the yeast fitness is ≤ 0.5.

Take C31G G41C G50C C60U A69C: the yeast fitness was ≤ 0.5.

On to C31G G52C A57U, for which the yeast fitness came to 0.599.

On to C31G A42U C66U, for which the yeast fitness was found to be 0.767.

For C31U C34A A36G G38C G51A, the yeast fitness was ≤ 0.5.

As for C31U G41C A43C G48A C60G, the yeast fitness is ≤ 0.5.

Turning to C31G A45U C55U C62U, the yeast fitness was determined as 0.564.

Consider C31G A36G, for which the yeast fitness was 0.783.

Consider C31G A36C, for which the yeast fitness came out at 0.555.

In the case of C31G C55U U59A, the yeast fitness worked out at 0.559.

On to C31A G48C, for which the yeast fitness worked out at 0.661.

As to C31A G48A, the yeast fitness is 0.764.

For the variant C31U A36G A45U, the yeast fitness came to 0.593.

For the variant C31G C33G C49U C60G C66A, the yeast fitness is ≤ 0.5.

For the variant C31G C34U C46U G56A, the yeast fitness is ≤ 0.5.

Turning to C31A G48A A69C, the yeast fitness came to 0.678.

For the variant C31U C34A A36G G38C A69U, the yeast fitness was ≤ 0.5.

Turning to C31G U32A, the yeast fitness is 0.766.

Regarding C31G U32G, the yeast fitness was found to be 0.556.

With C31U G48A G56U A65G, the yeast fitness is ≤ 0.5.

Regarding C31G G67U A69C, the yeast fitness came out at 0.526.

In the case of C31G C33G C34U G68A, the yeast fitness amounted to 0.603.

As for C31U A45U C55U, the yeast fitness was ≤ 0.5.

On to C31U A40U U59C A70U, for which the yeast fitness was ≤ 0.5.

For C31G G44C A65G A69C, the yeast fitness is ≤ 0.5.

For the variant C31U C46G A69U, the yeast fitness worked out at 0.731.

Regarding C31G G51C G56A U64A, the yeast fitness was ≤ 0.5.

As to C31G A36U C46U A65C, the yeast fitness was 0.74.

Turning to C31U A40U C66A, the yeast fitness is ≤ 0.5.

On to C31G U32A C49U C62A, for which the yeast fitness is ≤ 0.5.

On to C31G C60G C62U G68A, for which the yeast fitness was ≤ 0.5.

Take C31G G38C: the yeast fitness turned out to be 0.826.

On to C31G G38A, for which the yeast fitness was found to be 0.802.

For the variant C31G C46G, the yeast fitness came out at 1.04.

As to C31G A69G, the yeast fitness was 1.02.

Turning to C31U C33G C61A, the yeast fitness was 0.65.

Regarding C31G G50A, the yeast fitness came out at 0.837.

As for C31G G50C, the yeast fitness came out at 0.738.

For the variant C31G G38C A43U C62G, the yeast fitness is ≤ 0.5.

As for C31U A40C C46G, the yeast fitness is 0.744.

As for C31U C33A C46A, the yeast fitness amounted to 0.596.

As for C31A U47C G67A, the yeast fitness amounted to 0.544.

As to C31U A42U A70U, the yeast fitness was 1.14.

For C31G U32A G56C, the yeast fitness was determined as 0.6.

For the variant C31U A40G G63A A70U, the yeast fitness was ≤ 0.5.

As to C31G G58A, the yeast fitness amounted to 0.785.

For the variant C31U C46G G50U C61U, the yeast fitness was ≤ 0.5.

On to C31G A43G G51A, for which the yeast fitness stood at 0.593.

Consider C31U A36U A43C C55G, for which the yeast fitness was ≤ 0.5.

With C31U C33A, the yeast fitness was 0.585.

Consider C31G A45G A65G, for which the yeast fitness was determined as 0.628.

In the case of C31U C33U A37G U59A U64G, the yeast fitness came out at 0.525.

On to C31A G44C A65G, for which the yeast fitness was found to be 0.553.

In the case of C31U C33U A37C C55U, the yeast fitness was ≤ 0.5.

Turning to C31U A37G A45C A70C, the yeast fitness is ≤ 0.5.

Regarding C31G A43U U47A, the yeast fitness worked out at 0.605.

In the case of C31U C61A A69C, the yeast fitness amounted to 0.597.

Regarding C31U C61A A69U, the yeast fitness stood at 0.633.

Regarding C31G C46G C61G A69U, the yeast fitness is ≤ 0.5.

On to C31G G41C, for which the yeast fitness was 0.696.

For the variant C31G C49U, the yeast fitness is 0.92.

Regarding C31G C49A, the yeast fitness was 0.734.

Turning to C31U A37U C46A C49A C55A C66G, the yeast fitness came to 0.663.

Take C31G A36C C49U U54G A65U: the yeast fitness was ≤ 0.5.

In the case of C31U C60A A69U, the yeast fitness turned out to be 0.506.

As to C31U C46A A69C, the yeast fitness was determined as 0.757.

As for C31G C34U G67U, the yeast fitness is ≤ 0.5.

As for C31G A57C, the yeast fitness was found to be 0.617.

Take C31G A57G: the yeast fitness stood at 0.771.

As for C31G A57U, the yeast fitness amounted to 0.726.

As to C31G C34G A36G C66A, the yeast fitness was ≤ 0.5.

Consider C31U C49G C60A, for which the yeast fitness was ≤ 0.5.

For C31G A45C C60A G63A, the yeast fitness is ≤ 0.5.

In the case of C31U A57U, the yeast fitness came out at 0.619.

Consider C31U A57G, for which the yeast fitness is 1.06.

Regarding C31G C61U G67A, the yeast fitness was ≤ 0.5.

In the case of C31U A40G U54C A70U, the yeast fitness worked out at 0.527.

In the case of C31U A43U G48A U53A C62U, the yeast fitness is ≤ 0.5.

On to C31A G56A, for which the yeast fitness is 0.805.

For the variant C31U A40G, the yeast fitness is 0.786.

For the variant C31U A40U, the yeast fitness turned out to be 0.975.

Turning to C31U A40C, the yeast fitness came to 0.937.

As for C31U G58A, the yeast fitness was determined as 0.965.

As for C31U A43U G48A U53A, the yeast fitness was found to be 0.587.

In the case of C31U C61G, the yeast fitness was 0.707.

For C31U C61U, the yeast fitness amounted to 0.93.

With C31U C61A, the yeast fitness came out at 0.726.

On to C31G C34U C46U G56A G63A, for which the yeast fitness was ≤ 0.5.

For C31G G51C, the yeast fitness turned out to be 0.756.

On to C31G A57C C61U, for which the yeast fitness is ≤ 0.5.

In the case of C31A G52C, the yeast fitness was ≤ 0.5.

C31G G44U A70C: the yeast fitness was ≤ 0.5.

On to C31A G67A, for which the yeast fitness worked out at 0.754.

With C31U G39A A57C, the yeast fitness was ≤ 0.5.

As for C31A G68C, the yeast fitness is 0.648.

As for C31A G68A, the yeast fitness turned out to be 0.694.

Take C31G U32G C55A C62G A65U: the yeast fitness worked out at 0.688.

Regarding C31U G48A A65G, the yeast fitness turned out to be 0.917.

As to C31A U32C, the yeast fitness is 0.766.

Turning to C31G U53A, the yeast fitness was determined as 0.694.

Consider C31G U35A A65U, for which the yeast fitness amounted to 0.622.

Take C31U A40G A70U: the yeast fitness is 0.55.

With C31G C33A G48C, the yeast fitness is ≤ 0.5.

For C31U A37U, the yeast fitness was found to be 0.744.

For C31U A37G, the yeast fitness is 0.69.

For the variant C31G G44C A69C, the yeast fitness amounted to 0.611.

On to C31U C46U, for which the yeast fitness was 1.02.

With C31G G51A U59A, the yeast fitness is ≤ 0.5.

As for C31G C34U C46U G56A C62U, the yeast fitness was ≤ 0.5.

As to C31U G50C, the yeast fitness was found to be 0.955.

In the case of C31U C34A C61G, the yeast fitness was ≤ 0.5.

Turning to C31G A36U G41A A45C, the yeast fitness is ≤ 0.5.

Consider C31U C34U A57C, for which the yeast fitness was ≤ 0.5.

C31G C46A G63C A65U: the yeast fitness came out at 0.509.

As to C31G A43G C49U G68A A69C, the yeast fitness is ≤ 0.5.

Consider C31U G44A A45U A57G, for which the yeast fitness amounted to 0.537.

For the variant C31G A45U C62U, the yeast fitness came to 0.876.

In the case of C31G G52C, the yeast fitness is 0.531.

Take C31G G52A: the yeast fitness turned out to be 0.755.

As to C31G, the yeast fitness is 0.939.

On to C31U, for which the yeast fitness amounted to 0.986.

Take C31U C49U: the yeast fitness came to 1.04.

On to C31U A36U A69C, for which the yeast fitness worked out at 0.591.

For the variant C31G A65U, the yeast fitness is 0.799.

As to C31G A65C C66U, the yeast fitness is ≤ 0.5.

C31U A43G U53C: the yeast fitness worked out at 0.513.

Consider C31G A37U G56C, for which the yeast fitness was ≤ 0.5.

Regarding C31G A43C A70U, the yeast fitness was 0.637.

Consider C31U A42U, for which the yeast fitness was 0.957.

In the case of C31G C46U C49U G56C, the yeast fitness is ≤ 0.5.

For C31G A43U, the yeast fitness was found to be 0.984.
